According to ChEMBL document CHEMBL2375304, “Synthesis and anticancer activity of novel 2-pyridyl hexahyrocyclooctathieno[2,3-d]pyrimidine derivatives” (2013):

How the values were obtained:
Format in all cases: functional
K562 = assay: Growth inhibition of human K562 cells at 10^-5 M after 48 hrs by Sulforhodamine B assay relative to control; settings: K562, 48 h, read-out: GI
Procedure, shortened: (§1)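 Single-dose screen at 10⁻⁵ M. Cells are preincubated 24 h at 37 °C in 5% CO2, then exposed to the compound, diluted from a DMSO stock into medium with gentamicin, for 48 h. Adherent cells are fixed with cold TCA (final 10%) and suspension cells with TCA (final 16%). Cells are stained with 0.4% SRB in 1% acetic acid and bound dye is read at 515 nm. Percent growth inhibition is taken against control wells and time-zero plates.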

A498 = assay: Growth inhibition of human A498 cells at 10^-5 M after 48 hrs by Sulforhodamine B assay relative to control; settings: A498, 48 h, read-out: GI; procedure, shortened: as §1
SK-MEL-28 [1] = assay: Growth inhibition of human SK-MEL-28 cells at 10^-5 M after 48 hrs by Sulforhodamine B assay relative to control; settings: SK-MEL-28, 48 h, read-out: GI
Procedure, shortened: (§2)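 Single-dose primary screen at 10⁻⁵ M across 49 lines. Cells were plated 24 h beforehand, with a TCA-fixed time-zero plate, then exposed 48 h at 37 °C, 5% CO2. Cells were fixed with cold TCA, stained with SRB and read at 515 nm. Percent growth was calculated against time-zero and untreated-control absorbances.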

SF-539 = assay: Growth inhibition of human SF539 cells at 10^-5 M after 48 hrs by Sulforhodamine B assay relative to control; settings: SF-539, 48 h, read-out: GI; procedure, shortened: as §2
Malme-3M = assay: Growth inhibition of human MALME-3M cells at 10^-5 M after 48 hrs by Sulforhodamine B assay relative to control; settings: read-out: GI; procedure, shortened: as §1
DU-145 [2] = assay: Growth inhibition of human DU145 cells at 10^-5 M after 48 hrs by Sulforhodamine B assay relative to control; settings: DU-145, 48 h, read-out: GI; procedure, shortened: as §1
MOLT-4 = assay: Growth inhibition of human MOLT4 cells at 10^-5 M after 48 hrs by Sulforhodamine B assay relative to control; settings: MOLT-4, 48 h, read-out: GI; procedure, shortened: as §2
SK-OV-3 = assay: Growth inhibition of human SKOV3 cells at 10^-5 M after 48 hrs by Sulforhodamine B assay relative to control; settings: SK-OV-3, 48 h, read-out: GI; procedure, shortened: as §2
NCI-H322M = assay: Growth inhibition of human NCI-H322M cells at 10^-5 M after 48 hrs by Sulforhodamine B assay relative to control; settings: read-out: GI; procedure, shortened: as §2
OVCAR-8 [3] = assay: Growth inhibition of human OVCAR8 cells at 10^-5 M after 48 hrs by Sulforhodamine B assay relative to control; settings: OVCAR-8, 48 h, read-out: GI; procedure, shortened: as §2
MDA-MB-231 [4] = assay: Growth inhibition of human MDA-MB-231 cells at 10^-5 M after 48 hrs by Sulforhodamine B assay relative to control; settings: MDA-MB-231, 48 h, read-out: GI; procedure, shortened: as §1
ACHN [5] = assay: Growth inhibition of human ACHN cells at 10^-5 M after 48 hrs by Sulforhodamine B assay relative to control; settings: read-out: GI; procedure, shortened: as §1
UACC-62 = assay: Growth inhibition of human UACC62 cells after 48 hrs by Sulforhodamine B assay; settings: UACC-62, 48 h
Procedure, shortened: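 Five-concentration stage in the […]-cell-line panel, using 10-fold or ½-log serial dilutions made from a DMSO stock (400-fold). Cells were preincubated 24 h at 37 °C, then drug-exposed 48 h. A time-zero plate was fixed with TCA at dosing, adherent cells were fixed with cold TCA (10% final), and protein was stained with SRB, absorbance 515 nm. GI50 was where [(Ti−Tz)/(C−Tz)]×100 = 50, from the percent growth vs log concentration plot, expressed as log10 GI50.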

ACHN [6] = assay: Growth inhibition of human ACHN cells after 48 hrs by Sulforhodamine B assay
Procedure, shortened: (§3)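 Five-concentration SRB assay using 10-fold or ½-log serial dilutions from a DMSO stock. Exposure is 48 h at 37 °C in 5% CO2 after 24 h preincubation. TCA fixation is followed by SRB staining and a reading at 515 nm. Percentage growth is computed from time-zero, control and treated absorbances. GI50 is the concentration where [(Ti−Tz)/(C−Tz)]×100 = 50, read from the plot against log concentration.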

SF-268 = assay: Growth inhibition of human SF268 cells after 48 hrs by Sulforhodamine B assay; settings: SF-268, 48 h
Procedure, shortened: (§4)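 Cells were preincubated 24 h at 37 °C, 5% CO2, and a time-zero plate was TCA-fixed. Five concentrations were made by serial dilution from a DMSO stock (400-fold the top concentration) and incubated 48 h. Adherent cells were fixed with 10% final TCA and suspension cells with 16%. Plates were stained with 0.4% SRB and read at 515 nm. GI50 is the concentration giving 50% reduction in net protein increase versus control.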

NCI-H226 = assay: Growth inhibition of human NCI-H226 cells after 48 hrs by Sulforhodamine B assay; settings: NCI-H226, 48 h; procedure, shortened: as §4
COLO 205 = assay: Growth inhibition of human COLO205 cells after 48 hrs by Sulforhodamine B assay; settings: COLO 205, 48 h; procedure, shortened: as §3
[7] = Growth inhibition of human HCC2998 cells after 48 hrs by Sulforhodamine B assay; settings: HCC 2998, 48 h; procedure, shortened: as §3
PC-3 = assay: Growth inhibition of human PC3 cells after 48 hrs by Sulforhodamine B assay; settings: PC-3, 48 h; procedure, shortened: as §4
SK-MEL-28 [8] = assay: Growth inhibition of human SK-MEL-28 cells after 48 hrs by Sulforhodamine B assay; settings: SK-MEL-28, 48 h; procedure, shortened: as §4
MDA-MB-231 [9] = assay: Growth inhibition of human MDA-MB-231 cells after 48 hrs by Sulforhodamine B assay; settings: MDA-MB-231, 48 h; procedure, shortened: as §3
DU-145 [10] = assay: Growth inhibition of human DU145 cells after 48 hrs by Sulforhodamine B assay; settings: DU-145, 48 h; procedure, shortened: as §3
OVCAR-8 [11] = assay: Growth inhibition of human OVCAR8 cells after 48 hrs by Sulforhodamine B assay; settings: OVCAR-8, 48 h; procedure, shortened: as §4
HL-60(TB) = assay: Growth inhibition of human HL-60(TB) cells after 48 hrs by Sulforhodamine B assay; settings: HL-60, 48 h
Procedure, shortened: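 Suspension cells pre-incubated 24 h at 37 °C, 5% CO2 before drug addition, with a time-zero plate fixed then. DMSO stocks diluted in medium with gentamicin to five concentrations (10-fold or ½-log steps); 48 h exposure. Settled cells fixed with TCA (final 16%), stained with SRB, dye dissolved in 10 mM Tris base, read at 515 nm. GI50 solved from [(Ti−Tz)/(C−Tz)]×100 = 50.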

MDA-MB-468 = assay: Growth inhibition of human MDA-MB-468 cells after 48 hrs by Sulforhodamine B assay; settings: MDA-MB-468, 48 h; procedure, shortened: as §4
MCF7 = assay: Growth inhibition of human MCF7 cells after 48 hrs by Sulforhodamine B assay; settings: MCF7, 48 h; procedure, shortened: as §3
SN12C = assay: Growth inhibition of human SN12C cells after 48 hrs by Sulforhodamine B assay; procedure, shortened: as §4
Hs-578T = assay: Growth inhibition of human Hs578T cells after 48 hrs by Sulforhodamine B assay; procedure, shortened: as §3
CCRF-CEM = assay: Growth inhibition of human CCRF-CEM cells at 10^-5 M after 48 hrs by Sulforhodamine B assay relative to control; settings: read-out: GI; procedure, shortened: as §1

Compound	inhibition of growth at 10 µM (K562) [%]	inhibition of growth at 10 µM (A498) [%]	inhibition of growth at 10 µM (SK-MEL-28 [1]) [%]	inhibition of growth at 10 µM (SF-539) [%]	inhibition of growth at 10 µM (Malme-3M) [%]	inhibition of growth at 10 µM (DU-145 [2]) [%]	inhibition of growth at 10 µM (MOLT-4) [%]	inhibition of growth at 10 µM (SK-OV-3) [%]	inhibition of growth at 10 µM (NCI-H322M) [%]	inhibition of growth at 10 µM (OVCAR-8 [3]) [%]	inhibition of growth at 10 µM (MDA-MB-231 [4]) [%]	inhibition of growth at 10 µM (ACHN [5]) [%]	GI50 (UACC-62) [µM]	GI50 (ACHN [6]) [µM]	GI50 (SF-268) [µM]	GI50 (NCI-H226) [µM]	GI50 (COLO 205) [µM]	GI50 [7] [µM]	GI50 (PC-3) [µM]	GI50 (SK-MEL-28 [8]) [µM]	other results
COc1ccc(N2CCN(c3nc(-c4ccncc4)nc4sc5c(c34)CCCCCC5)CC2)cc1	23.2	6.97	-5.27	7.87	-7.69	2.73	16.1	0.84	-7.78	5.9	12.1	19.9	–	–	–	–	–	–	–	–	–
COc1ccc(N2CCN(c3nc(-c4ccccn4)nc4sc5c(c34)CCCCCC5)CC2)cc1	–	–	–	–	–	–	–	–	–	–	–	–	6.92	5.13	> 100	6.46	5.62	10.2	3.31	> 100	GI50 (MDA-MB-231 [9]): 50.1 µM; GI50 (DU-145 [10]): 28.2 µM; GI50 (OVCAR-8 [11]): 5.25 µM; GI50 (HL-60(TB)): 4.07 µM; GI50 (MDA-MB-468): 4.07 µM; GI50 (MCF7): 3.16 µM; GI50 (SN12C): 6.03 µM; GI50 (Hs-578T): 57.5 µM
c1ccc(N2CCN(c3nc(-c4ccncc4)nc4sc5c(c34)CCCCCC5)CC2)cc1	7.55	4.79	-15	1.14	-6.19	-4.95	4.82	1.97	-2.96	8.55	2.4	7.05	–	–	–	–	–	–	–	–	–
c1ccc(N2CCN(c3nc(-c4ccccn4)nc4sc5c(c34)CCCCCC5)CC2)cc1	79.2	38.4	7.85	12.6	7.96	21.1	47.9	12.6	17.7	44.5	22.4	56.1	–	–	–	–	–	–	–	–	inhibition of growth at 10 µM (CCRF-CEM): 31%
CN1CCN(c2nc(-c3ccncc3)nc3sc4c(c23)CCCCCC4)CC1	–	–	–	–	–	–	–	–	–	–	–	–	11	7.94	5.37	10.5	4.9	3.89	4.68	12.6	GI50 (MDA-MB-231 [9]): 4.27 µM; GI50 (DU-145 [10]): 12.6 µM; GI50 (OVCAR-8 [11]): 12.3 µM; GI50 (HL-60(TB)): 12.6 µM; GI50 (MDA-MB-468): 5.25 µM; GI50 (MCF7): 6.61 µM; GI50 (SN12C): 5.62 µM; GI50 (Hs-578T): 2.29 µM
c1cc(-c2nc(N3CCOCC3)c3c4c(sc3n2)CCCCCC4)ccn1	29.3	33.7	-7.03	15.8	-1.71	1.4	24.5	0.61	-14.3	15.3	28.1	17.1	–	–	–	–	–	–	–	–	inhibition of growth at 10 µM (CCRF-CEM): 2.07%
